Data taken from ChEMBL document CHEMBL5532695, “4-Trifluoromethyl bithiazoles as broad-spectrum antimicrobial agents for virus-related bacterial infections or co-infections” (RSC Med Chem, 2024).

Key:
[1] = test system: Bacillus subtilis; experiment: Bactericidal activity against Bacillus subtilis ATCC 6633 assessed as reduction in microbial growth measured after 18 hrs by CLSI based broth microdilution method; format: functional
In short: (§1)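 MBC by CLSI broth microdilution in Mueller–Hinton medium, triplicate. Inoculum 5 × 10^4 CFU per well. Read after 18 h at 35 ± 2 °C.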

[2] = test system: Staphylococcus haemolyticus; experiment: Bactericidal activity against oxacillin-resistant Staphylococcus haemolyticus SI-6/2011 assessed as reduction in microbial growth measured after 18 hrs by CLSI based broth microdilution method; format: functional
[3] = test system: Staphylococcus aureus; experiment: Antibacterial activity against methicillin-resistant Staphylococcus aureus ATCC 43300 assessed as reduction in microbial growth measured after 18 hrs by CLSI based broth microdilution method; format: functional
In short: (§2)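 Gram-positive clinical isolates; compounds dissolved in DMSO (50 mg mL−1 stock) and diluted in medium; MIC by CLSI broth microdilution in Mueller–Hinton medium, inoculum 5 × 10^4 CFU per well, read after 18 h at 35 ± 2 °C; triplicate.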

[4] = test system: Enterococcus faecium; experiment: Bactericidal activity against Vancomycin resistant Enterococcus faecium SI-3856B assessed as reduction in microbial growth measured after 18 hrs by CLSI based broth microdilution method; format: functional
[5] = test system: Staphylococcus haemolyticus; experiment: Antibacterial activity against oxacillin-resistant Staphylococcus haemolyticus SI-6/2011 assessed as reduction in microbial growth measured after 18 hrs by CLSI based broth microdilution method; format: functional; in short: as §2
[6] = test system: Escherichia coli; experiment: Synergistic antibacterial activity against Escherichia coli CCUGT incubated for 18 to 24 hrs in presence of colistin by broth microdilution method; format: functional; conditions: time 18-24 hrs
[7] = test system: Staphylococcus warneri; experiment: Antibacterial activity against oxacillin-resistant Staphylococcus warneri SI-5/2011 assessed as reduction in microbial growth measured after 18 hrs by CLSI based broth microdilution method; format: functional; in short: as §2
[8] = test system: Enterococcus faecium; experiment: Bactericidal activity against Vancomycin/teicoplanin resistant Enterococcus faecium SI-759 assessed as reduction in microbial growth measured after 18 hrs by CLSI based broth microdilution method; format: functional
[9] = test system: Klebsiella pneumoniae; experiment: Synergistic antibacterial activity against Klebsiella pneumoniae ATCC 13833 incubated for 18 to 24 hrs in presence of colistin by broth microdilution method; format: functional; conditions: time 18-24 hrs
[10] = Cytotoxicity against african green monkey Vero E6 cells assessed as reduction in cell viability by MTT assay; format: toxicity, cell-based; conditions: chlorocebus sabaeus, Vero E6 cells (Vero C1008)
In short: (§3)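 MTT viability on HeLa or VeroE6 cells, run in parallel with the antiviral assays. CC50 from variable-slope sigmoidal dose–response regression.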

[11] = test system: Enterococcus faecium; experiment: Antibacterial activity against Vancomycin resistant Enterococcus faecium SI-3856B assessed as reduction in microbial growth measured after 18 hrs by CLSI based broth microdilution method; format: functional; in short: as §2
[12] = test system: Streptococcus pyogenes; experiment: Antibacterial activity against Streptococcus pyogenes ATCC 12344 assessed as reduction in microbial growth measured after 18 hrs by CLSI based broth microdilution method; format: functional
In short: (§4)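 MIC by CLSI broth microdilution in Mueller–Hinton medium, triplicate. Inoculum 5 × 10^4 CFU per well. Compounds taken up in DMSO (50 mg mL−1 stock) and diluted in medium. Read after 18 h at 35 ± 2 °C.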

[13] = test system: Enterococcus faecalis; experiment: Bactericidal activity against Enterococcus faecalis ATCC 29212 assessed as reduction in microbial growth measured after 18 hrs by CLSI based broth microdilution method; format: functional; in short: as §1
[14] = test system: Enterococcus faecium; experiment: Bactericidal activity against Vancomycin resistant Enterococcus faecium SI-1831 assessed as reduction in microbial growth measured after 18 hrs by CLSI based broth microdilution method; format: functional
[15] = test system: Bacillus subtilis; experiment: Antibacterial activity against Bacillus subtilis ATCC 6633 assessed as reduction in microbial growth measured after 18 hrs by CLSI based broth microdilution method; format: functional; in short: as §4
[16] = test system: Staphylococcus warneri; experiment: Bactericidal activity against oxacillin-resistant Staphylococcus warneri SI-5/2011 assessed as reduction in microbial growth measured after 18 hrs by CLSI based broth microdilution method; format: functional
[17] = test system: Staphylococcus aureus; experiment: Bactericidal activity against Staphylococcus aureus ATCC 25923 assessed as reduction in microbial growth measured after 18 hrs by CLSI based broth microdilution method; format: functional; in short: as §1
[18] = test system: Enterococcus faecium; experiment: Antibacterial activity against Vancomycin/teicoplanin resistant Enterococcus faecium SI-759 assessed as reduction in microbial growth measured after 18 hrs by CLSI based broth microdilution method; format: functional; in short: as §2
[19] = test system: Pseudomonas aeruginosa; experiment: Synergistic antibacterial activity against Pseudomonas aeruginosa ATCC 27853 incubated for 18 to 24 hrs in presence of colistin by broth microdilution method; format: functional; conditions: time 18-24 hrs
[20] = test system: Enterococcus faecium; experiment: Antibacterial activity against Vancomycin resistant Enterococcus faecium SI-1831 assessed as reduction in microbial growth measured after 18 hrs by CLSI based broth microdilution method; format: functional; in short: as §2
[21] = test system: Streptococcus pyogenes; experiment: Bactericidal activity against Streptococcus pyogenes ATCC 12344 assessed as reduction in microbial growth measured after 18 hrs by CLSI based broth microdilution method; format: functional; in short: as §1
[22] = test system: Staphylococcus aureus; experiment: Bactericidal activity against methicillin-resistant Staphylococcus aureus ATCC 43300 assessed as reduction in microbial growth measured after 18 hrs by CLSI based broth microdilution method; format: functional
[23] = test system: Staphylococcus aureus; experiment: Antibacterial activity against Staphylococcus aureus ATCC 25923 assessed as reduction in microbial growth measured after 18 hrs by CLSI based broth microdilution method; format: functional; in short: as §4
[24] = test system: Acinetobacter baumannii; experiment: Synergistic antibacterial activity against Acinetobacter baumannii ATCC 17978 incubated for 18 to 24 hrs in presence of colistin by broth microdilution method; format: functional; conditions: time 18-24 hrs
[25] = test system: Staphylococcus epidermidis; experiment: Antibacterial activity against linezolid-resistant Staphylococcus epidermidis SI-1266 assessed as reduction in microbial growth measured after 18 hrs by CLSI based broth microdilution method; format: functional; in short: as §2
[26] = test system: rhinovirus A16; experiment: microbe, parasite or virus in culture; conditions: Rhinovirus A, HeLa, 48 h
[27] = Cytotoxicity against human HeLa cells assessed as reduction in cell viability by MTT assay; format: toxicity, cell-based; in short: as §3
[28] = test system: enterovirus D68; experiment: microbe, parasite or virus in culture; conditions: Enterovirus D, HeLa, 48 h
[29] = test system: Enterococcus faecalis; experiment: Antibacterial activity against Enterococcus faecalis ATCC 29212 assessed as reduction in microbial growth measured after 18 hrs by CLSI based broth microdilution method; format: functional; in short: as §4
[30] = test system: Staphylococcus epidermidis; experiment: Bactericidal activity against linezolid-resistant Staphylococcus epidermidis SI-1266 assessed as reduction in microbial growth measured after 18 hrs by CLSI based broth microdilution method; format: functional
[31] = test system: Zika virus; conditions: vero e6
[32] = target: Phosphatidylinositol 4-kinase beta (Homo sapiens, UniProt Q9UBF8); experiment: Inhibition of recombinant full length his tagged PI4KB (unknown origin) incubated for 10 mins in presence of ATP by ADP-glo kinase assay
[33] = test system: rhinovirus A16; conditions: hela
[34] = test system: enterovirus D68; conditions: hela
[35] = test system: Zika virus; experiment: microbe, parasite or virus in culture; conditions: Vero C1008, 72 h

Phosphatidylinositol 4-kinase beta, sequence (Q9UBF8 whole entry): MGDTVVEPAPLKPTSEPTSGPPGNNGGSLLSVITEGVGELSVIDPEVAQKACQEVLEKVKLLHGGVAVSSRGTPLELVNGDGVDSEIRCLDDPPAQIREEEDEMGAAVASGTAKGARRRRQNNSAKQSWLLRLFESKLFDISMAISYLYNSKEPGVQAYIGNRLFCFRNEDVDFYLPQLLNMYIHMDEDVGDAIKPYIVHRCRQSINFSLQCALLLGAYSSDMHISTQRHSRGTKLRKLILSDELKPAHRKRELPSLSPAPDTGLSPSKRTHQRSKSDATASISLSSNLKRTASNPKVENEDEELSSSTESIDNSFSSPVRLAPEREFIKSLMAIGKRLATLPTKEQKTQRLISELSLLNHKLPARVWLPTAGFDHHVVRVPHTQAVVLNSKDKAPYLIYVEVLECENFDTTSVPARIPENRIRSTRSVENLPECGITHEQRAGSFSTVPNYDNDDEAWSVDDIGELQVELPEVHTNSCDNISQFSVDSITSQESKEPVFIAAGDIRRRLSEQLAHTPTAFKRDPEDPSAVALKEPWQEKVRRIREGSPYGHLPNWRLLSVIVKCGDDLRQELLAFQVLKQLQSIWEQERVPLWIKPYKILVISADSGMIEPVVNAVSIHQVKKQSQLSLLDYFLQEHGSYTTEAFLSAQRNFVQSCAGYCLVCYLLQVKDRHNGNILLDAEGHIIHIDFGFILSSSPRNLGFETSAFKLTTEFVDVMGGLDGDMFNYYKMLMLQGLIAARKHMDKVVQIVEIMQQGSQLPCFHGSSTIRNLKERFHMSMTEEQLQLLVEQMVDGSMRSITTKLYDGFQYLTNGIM

MIC [12] [µg/mL] | MIC [15] [µg/mL] | MIC [23] [µg/mL] | IC50 [28] [µM] | MIC [29] [µg/mL] | IC50 [32] | IC50 [33] | Compound | MBC [1] [µg/mL] | MBC [2] [µg/mL] | MIC [3] [µg/mL] | MBC [4] [µg/mL] | MIC [5] [µg/mL] | MAC [6] [µg/mL] | MIC [7] [µg/mL] | MAC [9] [µg/mL] | CC50 [10] [µM] | MAC [19] [µg/mL] | MAC [24] [µg/mL] | CC50 [27] [µM] | IC50 [31] | also measured
> 32 | > 32 | > 32 | 12.3 | > 32 | Not Active | Not Active | CC(C)(C)C(=O)Nc1nc(C(F)(F)F)c(-c2csc(Nc3cc(C(=O)O)cc(C(=O)O)c3)n2)s1 | – | – | – | – | – | >64 | – | >64 | > 50 | >64 | >64 | > 50 | Not Active | –
> 32 | > 32 | > 32 | – | > 32 | Not Active | Not Active | O=C(O)c1cc(Nc2nc(-c3sc(NC(=O)c4ccccc4)nc3C(F)(F)F)cs2)cc(C(=O)O)c1 | – | – | – | – | – | >64 | – | >64 | > 50 | >64 | >64 | > 50 | Not Active | IC50 [34]: Not Active
> 32 | > 32 | > 32 | 2.01 | > 32 | Not Active | – | COC(=O)c1cc(Nc2nc(-c3sc(NC(=O)C(C)(C)C)nc3C(F)(F)F)cs2)cc(C(F)(F)F)c1 | – | – | – | – | – | >64 | – | >64 | > 50 | >64 | >64 | 47.3 | – | IC50 [35]: 6.13 µM; IC50 [26]: 0.25 µM

Further lines, the compound ahead of its results:

Compound | MIC [12] [µg/mL] | MIC [15] [µg/mL] | MIC [23] [µg/mL] | IC50 [28] [µM] | MIC [29] [µg/mL] | IC50 [32] | IC50 [33] | MBC [1] [µg/mL] | MBC [2] [µg/mL] | MIC [3] [µg/mL] | MBC [4] [µg/mL] | MIC [5] [µg/mL] | MAC [6] [µg/mL] | MIC [7] [µg/mL] | MAC [9] [µg/mL] | CC50 [10] [µM] | MAC [19] [µg/mL] | MAC [24] [µg/mL] | CC50 [27] [µM] | IC50 [31] | also measured
CC(C)(C)C(=O)Nc1nc(C(F)(F)F)c(-c2csc(Nc3cc(C(=O)O)cc(C(F)(F)F)c3)n2)s1 | 4 | 16 | 16 | 4.18 | 32 | – | – | 16 | > 64 | 8 | > 64 | 16 | >64 | 16 | >64 | > 50 | >64 | >64 | > 50 | Not Active | MBC [8]: > 64 µg/mL; MIC [11]: 32 µg/mL; MBC [13]: > 32 µg/mL; MBC [14]: > 64 µg/mL; MBC [16]: > 64 µg/mL; MBC [17]: < 32 µg/mL; MIC [18]: 16 µg/mL; MIC [20]: 16 µg/mL; MBC [21]: 4 µg/mL; MBC [22]: > 64 µg/mL; MIC [25]: 16 µg/mL; IC50 [26]: 9.52 µM; MBC [30]: 64 µg/mL
O=C(O)c1cc(Nc2nc(-c3sc(NC(=O)c4ccccc4)nc3C(F)(F)F)cs2)cc(C(F)(F)F)c1 | 2 | 4 | > 32 | – | 2 | – | Not Active | 32 | > 64 | > 64 | > 64 | 32 | >64 | > 64 | >64 | > 50 | >64 | >64 | > 50 | Not Active | MBC [8]: > 64 µg/mL; MIC [11]: > 64 µg/mL; MBC [13]: > 32 µg/mL; MBC [14]: > 64 µg/mL; MBC [16]: > 64 µg/mL; MIC [18]: 64 µg/mL; MIC [20]: > 64 µg/mL; MBC [21]: > 32 µg/mL; IC50 [34]: Not Active; MBC [22]: > 64 µg/mL; MIC [25]: 32 µg/mL; MBC [30]: > 64 µg/mL
